≈ marks a conversion by molar mass, not a printed value. Each block holds one compound with its values, some of them ahead of it. Calls of active or inactive are those of the source. The calls are words filed in the database; no cut-off is given here.
Columns and labels:
Plasmodium falciparum [1] = test: Antimalarial activity against Plasmodium falciparum 3D7 assessed as reduction in parasite growth measured after 72 hrs by Monash assay based fluorescence analysis; assay type: functional, organism-based; conditions: 3D7, 72 h
Summary of the method: (§1)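 Asynchronous P. falciparum cultures were grown continuously in complete RPMI with 25 mM HEPES, 0.5% Albumax II, 0.37 mM hypoxanthine and 2.0 g/l bicarbonate. They were exposed to serially diluted compound for 72 h. Controls were DMSO (0.01%) and a reference positive control. Fluorescence was read after 2 h in the dark at room temperature. IC50 is mean SEM from technical duplicate or triplicate, at least three biological replicates.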

[2] = system: Plasmodium falciparum 3D7; test: (§2) Binding affinity to Plasmodium falciparum 3D7 AMA1 (104 to 438 residues) expressed in Escherichia coli BL21(DE3) by surface plasmon resonance assay
Plasmodium falciparum [3] = test: Antimalarial activity against synchronous ring stage of Plasmodium falciparum 3D7 assessed as parasite growth inhibition incubated for 72 hrs by Griffith assay based fluorescence analysis; assay type: functional, organism-based; conditions: 3D7, 72 h
Summary of the method: (§3)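 22-point dose-response, 3 per log, final 40 µM top, 0.4% DMSO. 72 h at 37 °C under 90% N2/5% CO2/5% O2. DAPI stain, confocal imaging. IC50 from 4-parameter fit normalised to in-plate puromycin and DMSO controls.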

Plasmodium falciparum [4] = test: Antimalarial activity against synchronous ring stage of Plasmodium falciparum Dd2 assessed as parasite growth inhibition incubated for 72 hrs by Griffith assay based fluorescence analysis; assay type: functional, organism-based; conditions: Dd2, 72 h; summary of the method: as §3
[5] = Selectivity index, ratio of IC50 for antimalarial activity against Plasmodium falciparum Dd2 to IC50 of antimalarial activity against Plasmodium falciparum 3D7; assay type: functional
Plasmodium falciparum [6] = test: Antimalarial activity against artemisinin-resistant Plasmodium falciparum Cam3.II^C580Y expressing K13 mutant assessed as reduction in parasite growth measured after 72 hrs by Monash assay based fluorescence analysis; assay type: functional, organism-based
Summary of the method: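 Asynchronous culture, 72 h compound exposure. Compounds prepared at […] (twice the top concentration) in complete RPMI (25 mM HEPES, 0.5% Albumax II, 0.37 mM hypoxanthine, sodium bicarbonate), then serially diluted. Fluorescence read after 2 h room-temperature dark incubation. Negative control 0.01% DMSO. IC50 as mean SEM, n ≥ 3 biological replicates, each in technical duplicate or triplicate.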

Plasmodium falciparum [7] = test: Antimalarial activity against artemisinin-sensitive Plasmodium falciparum Cam3.II^rev expressing wild type K13 assessed as reduction in parasite growth measured after 72 hrs by Monash assay based fluorescence analysis; assay type: functional, organism-based; summary of the method: as §1
Plasmodium falciparum [8] = test: Antiplasmodial activity against PfATP4 inhibitor SJ557733-resistant Plasmodium falciparum Dd2 assessed as reduction in parasite growth incubated for 72 hrs by Griffith assay based fluorescence analysis; assay type: functional, organism-based; conditions: Dd2, 72 h; summary of the method: as §3
Plasmodium falciparum [9] = test: Selectivity index, ratio of IC50 for antimalarial activity against PfATP4 inhibitor SJ557733-resistant Plasmodium falciparum Dd2 to IC50 of antimalarial activity against Plasmodium falciparum Dd2; assay type: functional
[10] = Selectivity index, ratio of IC50 for cytotoxicity against human HEK293 cells to antiplasmodial activity against Plasmodium falciparum 3D7; assay type: toxicity, cell-based; conditions: read-out: Ratio IC50
[11] = Kinetic solubility of the compound at pH 2 measured after 30 mins by nephelometry; assay type: physicochemical; conditions: buffer, read-out: Kinetic_solubility
Summary of the method: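 Compound in DMSO was spiked into 0.01 M HCl (pH ~2.0) at a final DMSO of 1%. After 30 min, nephelometry gave a solubility range.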

[12] = Metabolic stability in mouse liver microsomes assessed as half-life at 1 uM measured for 60 mins in presence of NADPH regenerating system by LC-MS analysis; assay type: ADME, Microsome
Summary of the method: (§4)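 Compound was incubated at 37 °C with liver microsomes at 0.4 mg/mL protein. The reaction was started with an NADPH-regenerating system and quenched at time points over 60 min with acetonitrile containing diazepam as internal standard. No-NADPH controls were quenched at 2, 30 and 60 min.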

[13] = Metabolic stability in human liver microsomes assessed as half-life at 1 uM measured for 60 mins in presence of NADPH regenerating system by LC-MS analysis; assay type: ADME, Microsome; summary of the method: as §4
[14] = Metabolic stability in mouse liver microsomes assessed as intrinsic clearance at 1 uM measured per mg protein for 60 mins in presence of NADPH regenerating system by LC-MS analysis; assay type: ADME, Microsome; conditions: read-out: CLH; summary of the method: as §4
[15] = Metabolic stability in human liver microsomes assessed as intrinsic clearance at 1 uM measured per mg protein after 60 mins in presence of NADPH regenerating system by LC-MS analysis; assay type: ADME, Microsome; conditions: read-out: CLH; summary of the method: as §4
[16] = Kinetic solubility of the compound at pH 6.5 measured after 30 mins by nephelometry; conditions: buffer, read-out: Kinetic_solubility
HEK293 = test: Cytotoxicity against human HEK293 cells assessed as reduction in cell viability at 50 uM measured after 24 hrs by MTT assay; conditions: hek293, 24 h
[17] = as §2

SMILES: Nc1ncccc1-c1ccccc1O
- IC50 (Plasmodium falciparum [1]): > 500 nM

SMILES: Nc1nc2ccccc2n1-c1cccnc1O
- IC50 (Plasmodium falciparum [1]): > 500 nM

SMILES: Nc1nc2ccccc2n1[C@H]1CCCC[C@@H]1O
- IC50 (Plasmodium falciparum [1]): > 500 nM

SMILES: Nc1nccnc1-c1ccccc1O
- IC50 (Plasmodium falciparum [1]): > 500 nM

- Activity [2]: inactive
SMILES: Nc1nc2ccccc2n1-c1cccc(O)c1
- IC50 (Plasmodium falciparum [1]): > 500 nM

SMILES: CCc1nc(N)nc(N)c1-c1ccc(Cl)cc1 [PYRIMETHAMINE]
- IC50 (Plasmodium falciparum [3]): 4.7 nM
- IC50 (Plasmodium falciparum [4]): > 40000 nM
- Ratio IC50 [5]: > 8000

SMILES: Nc1nc2cccnc2n1-c1ccccc1O
- IC50 (Plasmodium falciparum [1]): > 500 nM

SMILES: Oc1ccccc1-n1c(NCC2CC2)nc2ccccc21
- IC50 (Plasmodium falciparum [1]): > 500 nM

SMILES: Nc1nc2ccccc2n1-c1cccc2cc[nH]c12
- IC50 (Plasmodium falciparum [1]): > 500 nM

SMILES: Nc1nc2ccccc2n1-c1ccc2cccnc2c1O
- IC50 (Plasmodium falciparum [1]): > 500 nM

SMILES: Nc1nc2ccccc2n1-c1cnccc1O
- IC50 (Plasmodium falciparum [1]): > 500 nM

- Activity [2]: inactive
SMILES: Cc1ccc(-n2c(N)nc3ccccc32)cc1
- IC50 (Plasmodium falciparum [1]): > 500 nM

- Activity [2]: inactive
SMILES: N#Cc1ccc(-n2c(N)nc3ccccc32)cc1
- IC50 (Plasmodium falciparum [1]): > 500 nM

SMILES: Cc1ccc(-n2c(N)nc3ccccc32)c(O)c1
- IC50 (Plasmodium falciparum [1]): 42 nM
- IC50 (Plasmodium falciparum [3]): 13.5 nM
- IC50 (Plasmodium falciparum [4]): 31.7 nM
- Ratio IC50 [5]: 2.3
- IC50 (Plasmodium falciparum [6]): 81 nM
- IC50 (Plasmodium falciparum [7]): 140 nM
- IC50 (Plasmodium falciparum [8]): 17.5 nM
- Ratio IC50 (Plasmodium falciparum [9]): 0.5
- selectivity ratio [10]: > 1000
- solubility kinetic at 0.5 h [11]: > 100 µg/mL
- half-life at 1 µM [12]: 0.3 h
- half-life at 1 µM [13]: 2.7 h
- microsomal CLint at 1 µM [14]: 97 µL/min/mg
- microsomal CLint at 1 µM [15]: 11 µL/min/mg
- solubility kinetic at 0.5 h [16]: 25 µg/mL (≈ 104 µM)
- Activity (HEK293): Non-Toxic

SMILES: CC(C)Nc1nc2ccccc2n1-c1ccccc1O
- IC50 (Plasmodium falciparum [1]): > 500 nM

- Activity [2]: inactive
SMILES: Nc1ccccc1-n1c(N)nc2ccccc21
- IC50 (Plasmodium falciparum [1]): > 500 nM

- Activity [2]: inactive
SMILES: Nc1nc2ccccc2n1-c1ccccc1CO
- IC50 (Plasmodium falciparum [1]): > 500 nM

SMILES: COc1cccc(O)c1-n1c(N)nc2ccccc21
- IC50 (Plasmodium falciparum [1]): 183 nM

SMILES: Nc1ccccc1-n1c(S)nc2ccccc21
- IC50 (Plasmodium falciparum [1]): > 500 nM

SMILES: COc1ccc(C[C@H](N)C(=O)N[C@H]2[C@@H](O)[C@H](n3cnc4c(N(C)C)ncnc43)O[C@@H]2CO)cc1 [PUROMYCIN]
- IC50 (Plasmodium falciparum [3]): 149 nM
- IC50 (Plasmodium falciparum [4]): 114 nM
- Ratio IC50 [5]: 0.8

SMILES: COc1ccc(-n2c(N)nc3ccccc32)c(O)c1
- IC50 (Plasmodium falciparum [1]): 43 nM
- IC50 (Plasmodium falciparum [6]): 168 nM
- IC50 (Plasmodium falciparum [7]): 212 nM
- selectivity ratio [10]: > 1000
- solubility kinetic at 0.5 h [11]: > 100 µg/mL
- half-life at 1 µM [12]: 0.1 h
- half-life at 1 µM [13]: 2.07 h
- microsomal CLint at 1 µM [14]: 271 µL/min/mg
- microsomal CLint at 1 µM [15]: 14 µL/min/mg
- solubility kinetic at 0.5 h [16]: 50 µg/mL (≈ 196 µM)
- Activity (HEK293): Non-Toxic

SMILES: Nc1nn(-c2ccccc2O)c2ccccc12
- IC50 (Plasmodium falciparum [1]): > 500 nM

SMILES: Nc1cccc(-c2nc3ccccc3[nH]2)c1
- Kd [17]: 500000 nM

SMILES: N#Cc1cc(NC(=O)[C@H]2c3ccccc3C(=O)N(CC(F)(F)F)[C@@H]2c2cccnc2)ccc1F [SJ-733]
- IC50 (Plasmodium falciparum [4]): 58.7 nM
- IC50 (Plasmodium falciparum [8]): > 8000 nM
- Ratio IC50 (Plasmodium falciparum [9]): > 135

SMILES: Nc1nc2ccccc2n1-c1ncccc1O
- IC50 (Plasmodium falciparum [1]): > 500 nM

SMILES: Nc1nc2ccccc2n1-c1cc(F)ccc1O
- IC50 (Plasmodium falciparum [1]): 90 nM

SMILES: Cc1ccc(O)c(-n2c(N)nc3ccccc32)c1
- IC50 (Plasmodium falciparum [1]): 56 nM

SMILES: Oc1cccc(-c2nc3ccccc3[nH]2)c1
- Kd [17]: 800000 nM

SMILES: Cc1cccc(-n2c(N)nc3ccccc32)c1O
- IC50 (Plasmodium falciparum [1]): 61 nM

SMILES: Oc1ccccc1-n1c(NC2CCCCC2)nc2ccccc21
- IC50 (Plasmodium falciparum [1]): 333 nM

SMILES: Nc1nc2ccccc2n1-c1c(O)cccc1Cl
- IC50 (Plasmodium falciparum [1]): > 500 nM

SMILES: Nc1nc2ccccc2n1[C@H]1CCC[C@@H]1O
- IC50 (Plasmodium falciparum [1]): > 500 nM

Source: ChEMBL document CHEMBL4837227, “Discovery and development of 2-aminobenzimidazoles as potent antimalarials” (Eur J Med Chem, 2021)
